# Experimental data taken from publication PMC411066 (BMC Medicine, 2004).
# “And” between values parts separate entries of the source, which are not always exact repeats. Equal entries are not always repeated.
# How the values were obtained:
# Serum digoxin = type: in vivo, human
# Outline: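 Trough serum samples at steady state from 618 digoxin-monitoring patients, assayed by fluorescence polarization immunoassay. Orally given comedications were classed as P-gp inhibitors by PubMed search: Class I, documented in vivo effect on digoxin kinetics; Class II, in vitro inhibition only. Means ± SE from a General Linear Model adjusted for age, sex, digoxin dose and total prescribed drugs, covariates at their means.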
# P-gp = details: cited from earlier work
"Adjusted S-digoxin mean ± SE (Serum digoxin; patients taking one Class I P-gp inhibitor, N = 96)","Adjusted S-digoxin mean ± SE (Serum digoxin; patients taking one P-gp inhibitor, N = 204, multivariate)","S-digoxin with Class II P-gp inhibitors compared with no P-gp inhibitors (Serum digoxin; patients taking one or two Class II P-gp inhibitors, differences not significant in the multivariate model)","Adjusted S-digoxin mean ± SE (Serum digoxin; patients taking three P-gp inhibitors, N = 8, multivariate)","Adjusted S-digoxin mean ± SE (Serum digoxin; patients taking two P-gp inhibitors, N = 78, multivariate)","S-digoxin mean ± SE (Serum digoxin; patients with concomitant P-gp inhibitors, all patients on spironolactone excluded)","Adjusted S-digoxin mean ± SE (Serum digoxin; patients with ≥ 1 P-gp inhibitor, N = 290, adjusted for age, sex, digoxin dose and total number of prescribed drugs)",Compound,"Adjusted S-digoxin mean ± SE (Serum digoxin; patients taking two Class I P-gp inhibitors, N = 17)",In vitro P-gp inhibition (P-gp)
1.65 ± 0.07 nmol/L,1.51 ± 0.05 nmol/L,tended to have elevated S-digoxin levels,2.00 ± 0.25 nmol/L,1.59 ± 0.08 nmol/L,1.46 ± 0.05 nmol/L,1.55 ± 0.04 nmol/L,C[C@H]1O[C@@H](O[C@H]2[C@@H](O)C[C@H](O[C@H]3[C@@H](O)C[C@H](O[C@H]4CC[C@@]5(C)[C@H](CC[C@@H]6[C@@H]5C[C@@H](O)[C@]5(C)[C@@H](C7=CC(=O)OC7)CC[C@]65O)C4)O[C@@H]3C)O[C@@H]2C)C[C@H](O)[C@@H]1O [digoxin],1.83 ± 0.07 nmol/L and 1.83 ± 0.17 nmol/L,
,,,,,,,CC[C@H](C)C(=O)O[C@H]1C[C@H](O)C=C2C=C[C@H](C)[C@H](CC[C@@H](O)C[C@@H](O)CC(=O)O)[C@H]21 [pravastatin],,not an in vitro P-gp inhibitor
